From paper PMC3516907 (ChemMedChem, 2010)

What was measured:
[1] = test system: endogenous ER in MCF7 breast cancer cells; assay: ER degradation in MCF7 cells by western blotting; assay type: cell-based, human; settings: with/without proteasome inhibitor epoxomicin (Fig 3B)
Outline: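 MCF7 cells at 70% confluence, held at least 24 h in RPMI with 5% charcoal-dextran FBS, were treated 48 h (DMSO vehicle). Lysis was 1 h on ice in Tris/NaCl/NP40/Triton X-100 buffer with protease inhibitors, with Bradford protein assay. Equal protein ran on 10% SDS-PAGE and was blotted to PVDF. Anti-ER was applied overnight at 4°C, secondary 1 h at room temperature. Detection was ECL/film, reprobed for β-actin loading.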

ER in MCF7 cells = assay: ER degradation in MCF7 cells by immunofluorescence; assay type: cell-based, human
Outline: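 MCF7 cells were grown on ethanol/UV-sterilised coverslips for 24 h, then switched to phenol-red-free RPMI with 5% charcoal/dextran-treated FBS. Compounds were diluted in this medium from a DMSO vehicle and applied for 48 h. Cells were fixed in 4% PFA, permeabilised with 0.2% Triton X-100, and blocked in 10% goat serum/0.1% BSA in PBST. Staining used anti-ER with an Alexa Fluor 488 secondary and DAPI mounting, imaged by inverted fluorescence microscopy.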

Row | Molecule | proteasome dependence of ER degradation (western blot) [1] | ER signal by immunofluorescence on co-treatment with epoxomicin (ER in MCF7 cells; 48h, 25 μM PROTACs or 10 nM E2 plus epoxomicin (Fig 3A bottom row)) | ER signal (green, FITC) by immunofluorescence vs DMSO control (ER in MCF7 cells; 48h treatment, 25 μM PROTACs, 10 nM E2 (Fig 3A top row))
1 | C[C@]12CC[C@@H]3c4ccc(O)cc4CC[C@H]3[C@@H]1CC[C@@H]2O [E2, 17β-estradiol] | confirmed via western blotting | blocked by co-treatment with epoxomicin | 
2 | -Leu-Ala-Pro^OHTyr-Ile-Bzl [PROTAC 24] | confirmed via western blotting |  | attenuation of ER signal (green) was observed
